Source: ChEMBL document CHEMBL1212705, “Gene expression signatures and small-molecule compounds link a protein kinase to Plasmodium falciparum motility” (Nat Chem Biol, 2008)
Activity calls are given as the source filed them. The rule behind the calls is not given here.

Assays:
Plasmodium falciparum [1] = assay: Binding affinity to Plasmodium falciparum PF08_0003 at 2.5 mM by LC/MS/MS analysis
Method in brief: (§1)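 P. falciparum parasite lysate was incubated with agarose-immobilized inhibitor and washed extensively. Retained proteins were eluted with urea, resolved by SDS-PAGE and identified by LC/MS/MS. In a competition arm, free inhibitor (2.5 mM) was added to the lysate before incubation with the beads under identical conditions.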

Plasmodium falciparum [2] = assay: Binding affinity to Plasmodium falciparum PF10_0153 at 2.5 mM by LC/MS/MS analysis; method in brief: as §1
Plasmodium falciparum [3] = assay: Binding affinity to Plasmodium falciparum PF14_0186 at 2.5 mM by LC/MS/MS analysis; method in brief: as §1
Plasmodium falciparum [4] = assay: Binding affinity to Plasmodium falciparum CDPK1 at 2.5 mM by LC/MS/MS analysis; method in brief: as §1
[5] = Plasma concentration in BALB/c mouse at 20 mg/kg single oral dose after 24 hrs by LC/MS/MS analysis
Toxoplasma gondii [6] = assay: Antimicrobial activity against Toxoplasma gondii […] infected in african green monkey BSC1 cells assessed as inhibition of parasite invasion at 1.56 uM after 48 hrs by microscopy relative to control; format: functional, organism-based; settings: BSC-1
Plasmodium falciparum [7] = assay: Binding affinity to Plasmodium falciparum PF08_0054 at 2.5 mM by LC/MS/MS analysis; method in brief: as §1
[8] = Cytotoxicity against human Hep2 cells after 72 hrs by Cell Titer Glo assay; format: cell-based, HEp-2; settings: read-out: ED50
Method in brief: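 Cells seeded at 250 per well in DMEM with 5% fetal bovine serum. Compound added the next day, followed by 72 h culture to match the parasite proliferation assay. Viability read by Cell Titer Glo luminescence.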

Plasmodium falciparum [9] = assay: Binding affinity to Plasmodium falciparum PF14_0393 at 2.5 mM by LC/MS/MS analysis; method in brief: as §1
Plasmodium falciparum [10] = assay: Antimicrobial activity against Plasmodium falciparum 3D7 infected in human erythrocytes after 48 hrs by microscopy
Plasmodium falciparum [11] = assay: Binding affinity to Plasmodium falciparum PF14_0075 at 2.5 mM by LC/MS/MS analysis; method in brief: as §1
Plasmodium falciparum [12] = assay: Binding affinity to Plasmodium falciparum PF13_0238 at 2.5 mM by LC/MS/MS analysis; method in brief: as §1
Plasmodium falciparum [13] = assay: Binding affinity to Plasmodium falciparum PFC0720w at 2.5 mM by LC/MS/MS analysis; method in brief: as §1
Plasmodium yoelii = assay: Antiplasmodial activity blood stage Plasmodium yoelii infected in BALB/c mice (Mus musculus) assessed as delay in onset of parasitaemia at 10 mg/kg, perorally BID for 6 days measured after 6 days post infection by Peter's test; format: functional, organism-based; parameters: dose 10 mg/kg
Plasmodium falciparum [14] = assay: Binding affinity to Plasmodium falciparum PF13_0116 at 2.5 mM by LC/MS/MS analysis; method in brief: as §1
Plasmodium falciparum [15] = assay: Antimicrobial activity against Plasmodium falciparum 3D7 schizonts infected in human erythrocytes assessed as effect on parasitemia at 225 to 450 nM after 32 hrs by microscopy
Plasmodium falciparum [16] = assay: Binding affinity to Plasmodium falciparum PF14_0439 at 2.5 mM by LC/MS/MS analysis; method in brief: as §1
Plasmodium falciparum [17] = assay: Antiplasmodial activity against pyrimethamine-resistant Plasmodium falciparum HB3 after 72 hrs by SYBR green assay; format: functional, organism-based; settings: HB3, 72 h
Method in brief: (§2)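 Parasites grown in human O+ erythrocytes in RPMI with human serum and albumax. For the assay, serially diluted compounds were added to screening medium (RPMI, 4.16 mg/ml albumax) at 2.5% hematocrit and 0.3% parasitemia, then incubated 72 h in 93% N2/4% CO2/3% O2. DMSO served as baseline and uninfected erythrocytes as background. SYBR Green fluorescence was read at 520 nm to give EC50.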

Plasmodium falciparum [18] = assay: Binding affinity to Plasmodium falciparum PF11_0191 at 2.5 mM by LC/MS/MS analysis; method in brief: as §1
Toxoplasma gondii [19] = assay: Antimicrobial activity against Toxoplasma gondii […] infected in african green monkey BSC1 cells assessed as parasite invasion at 25 uM after 48 hrs by microscopy relative to control; format: functional, BSC-1
[20] = Cytotoxicity against CHO cells after 72 hrs by Cell Titer Glo assay; format: cell-based, Cricetulus griseus; settings: chinese hamster, read-out: ED50
Method in brief: (§3)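 Cells were seeded at 250 per well in DMEM with 5% FBS in 1,536-well plates, and compound was added the next day. Culture ran 72 h, matching the parasite proliferation assay. Viability was read by Cell Titer Glo luminescence, and EC50 was derived.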

[21] = Half life in BALB/c mouse 20 mg/kg single oral dose by LC/MS/MS analysis; settings: in vivo
Plasmodium falciparum [22] = assay: Binding affinity to Plasmodium falciparum PF11_0351 at 2.5 mM by LC/MS/MS analysis; method in brief: as §1
Plasmodium falciparum [23] = assay: Antimicrobial activity against Plasmodium falciparum schizonts infected in human erythrocytes assessed as minimal effect on parasite cell cycle at 450 nM treated 36 hrs after release of ring stage by microscopy
Plasmodium falciparum [24] = assay: Binding affinity to Plasmodium falciparum PF10_0363 at 2.5 mM by LC/MS/MS analysis; method in brief: as §1
Plasmodium falciparum [25] = assay: Binding affinity to Plasmodium falciparum PFL1170w at 2.5 mM by LC/MS/MS analysis; method in brief: as §1
Plasmodium falciparum [26] = assay: Antimicrobial activity against Plasmodium falciparum 3D7 schizonts infected in human erythrocytes assessed as effect on parasitemia at 225 to 450 nM after 48 hrs by microscopy
Plasmodium falciparum [27] = assay: Binding affinity to Plasmodium falciparum PFL0185c at 2.5 mM by LC/MS/MS analysis; method in brief: as §1
Plasmodium falciparum [28] = assay: Antimicrobial activity against Plasmodium falciparum schizonts infected in human erythrocytes assessed as minimal effect on parasite cell cycle at 450 nM treated 24 hrs after release of ring stage by microscopy
Plasmodium falciparum [29] = assay: Binding affinity to Plasmodium falciparum PFE1155c at 2.5 mM by LC/MS/MS analysis; method in brief: as §1
Plasmodium falciparum [30] = assay: Antimicrobial activity against Plasmodium falciparum schizonts infected in human erythrocytes assessed as minimal effect on parasite cell cycle at 450 nM treated 12 hrs after release of ring stage by microscopy
[31] = Cytotoxicity against human HeLa cells after 72 hrs by Cell Titer Glo assay; format: cell-based; settings: read-out: ED50; method in brief: as §3
[32] = Inhibition of GST-fused Plasmodium falciparum recombinant CDPK1 expressed in Escherichia coli Rosetta 2 assessed as inhibition of [gamma-33P]ATP incorporation into substrate peptide by scintillation counting
Toxoplasma gondii [33] = assay: Antimicrobial activity against Toxoplasma gondii […] infected in african green monkey BSC1 cells assessed as parasite invasion at 100 uM after 90 mins by microscopy relative to control
Plasmodium falciparum [34] = assay: Antiplasmodial activity against multidrug-resistant Plasmodium falciparum FCB after 72 hrs by SYBR green assay; format: functional, organism-based; method in brief: as §2

N[C@H]1CC[C@H](Nc2nc(Nc3ccc(C(=O)N4CCCCC4)cc3)c3ncn(-c4cccc(F)c4)c3n2)CC1 [PURFALCAMINE]
Activity (Plasmodium falciparum [1]): inactive | Activity (Plasmodium falciparum [2]): inactive | Activity (Plasmodium falciparum [3]): inactive | Activity (Plasmodium falciparum [4]): Active | concentration at 24 h [5]: 23 nM | inhibition (Toxoplasma gondii [6]): inactive | Activity (Plasmodium falciparum [7]): inactive | CC50 at 72 h [8]: 7240 nM | Activity (Plasmodium falciparum [9]): inactive | EC90 (Plasmodium falciparum [10]; Plasmodium falciparum 3D7): 414 nM | EC50 (Plasmodium falciparum [10]; Plasmodium falciparum 3D7, 48 h): 230 nM | Activity (Plasmodium falciparum [11]): inactive | Activity (Plasmodium falciparum [12]): inactive | Activity (Plasmodium falciparum [13]): inactive | Activity (Plasmodium yoelii): Active | Activity (Plasmodium falciparum [14]): inactive | inhibition (Plasmodium falciparum [15]): inactive | Activity (Plasmodium falciparum [16]): inactive | EC50 (Plasmodium falciparum [17]): 178 nM | Activity (Plasmodium falciparum [18]): inactive | Activity (Toxoplasma gondii [19]): <=20% | CC50 at 72 h [20]: 12300 nM | half-life [21]: 3.1 h | Activity (Plasmodium falciparum [22]): inactive | Activity (Plasmodium falciparum [23]): Active | Activity (Plasmodium falciparum [24]): inactive | Activity (Plasmodium falciparum [25]): inactive | Activity (Plasmodium falciparum [26]): Active | Activity (Plasmodium falciparum [27]): inactive | Activity (Plasmodium falciparum [28]): Active | Activity (Plasmodium falciparum [29]): inactive | Activity (Plasmodium falciparum [30]): Active | CC50 at 72 h [31]: 7030 nM | IC50 [32]: 17 nM | Activity (Toxoplasma gondii [33]): <=20% | EC50 (Plasmodium falciparum [34]): 169 nM
